Experiments:
Plasmodium falciparum [1] = assay: Antimalarial activity against chloroquine-sensitive Plasmodium falciparum 3D7 by [3H]hypoxanthine uptake; assay type: functional, organism-based
HL-60 = assay: Anticancer activity against human HL60 cells by MTT assay; assay type: functional, cell-based
Summary of the method: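 HL-60 cells grown in RPMI-1640 with 10% v/v FBS and 1% v/v L-glutamine, 37 °C, 5% CO2, kept below 1 × 10⁶ cells/mL, passages 5–15. Seeded at 2.5 × 10⁴/well in triplicate and exposed for 72 h to […]. DMSO final below 0.5% v/v. Read by MTT (4 h) then SDS/DMF lysis (4 h), A570/590, as % of vehicle. IC50 taken from inhibition curves; experiments repeated at least three times.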

[2] = Therapeutic index, ratio of IC50 for human HL60 cells to IC50 for Plasmodium falciparum; assay type: cell-based, HL-60; conditions: read-out: TI
Plasmodium falciparum [3] = assay: Antimalarial activity against chloroquine-resistant Plasmodium falciparum K1 by [3H]hypoxanthine uptake; assay type: functional, organism-based
PBMC = assay: Toxicity in PBMC at 250 uM; assay type: cell-based

With `C[C@@H]1CC[C@H]2[C@@H](C)C(=O)O[C@@H]3O[C@@]4(C)CC[C@@H]1[C@]32OO4` [ARTEMISININ] as the molecule, how does the IC50 (Plasmodium falciparum [1]) read?
The IC50 was 12.3 nM.

Which IC50 (HL-60) does the source give for `COc1cccc2c1C(=O)c1c(O)c3c(c(O)c1C2=O)C[C@@](O)(C(=O)CO)C[C@@H]3O[C@H]1C[C@H](N)[C@H](O)[C@H](C)O1` [DOXORUBICIN] here?
The IC50 was 18 nM.

Which selectivity ratio [2] does the source give for `C[C@H]1[C@@H](CCOP(=O)(OCC[C@H]2O[C@@H]3OC4(C)CC[C@H]5[C@H](C)CC[C@@H]([C@H]2C)[C@@]35OO4)Oc2ccccc2)O[C@@H]2OC3(C)CC[C@H]4[C@H](C)CC[C@@H]1[C@@]24OO3` (single isomer, unassigned) here?
Its selectivity ratio is > 500.

And the IC50 (Plasmodium falciparum [3])?
Its IC50 is 0.5 nM.

What about the IC50 (HL-60) of the same molecule?
The IC50 was 270 nM.

What about the Activity (PBMC) of the same molecule?
The Activity was “Non-toxic”.

Which results are given for `C[C@H]1[C@@H](CCNC(=O)NCC[C@H]2O[C@@H]3O[C@@]4(C)CC[C@H]5[C@H](C)CC[C@@H]([C@H]2C)[C@@]35OO4)O[C@@H]2O[C@@]3(C)CC[C@H]4[C@H](C)CC[C@@H]1[C@@]24OO3`?
IC50 (HL-60): > 100000 nM; IC50 (Plasmodium falciparum [1]): > 60 nM

For `COP(=O)(OCC[C@H]1O[C@@H]2OC3(C)CC[C@H]4[C@H](C)CC[C@@H]([C@H]1C)[C@@]24OO3)OCC[C@H]1O[C@@H]2OC3(C)CC[C@H]4[C@H](C)CC[C@@H]([C@H]1C)[C@@]24OO3` (single isomer, unassigned), which selectivity ratio [2] is on record?
The selectivity ratio was > 500.

And the IC50 (Plasmodium falciparum [3])?
Its IC50 is 0.2 nM.

What about the IC50 (HL-60) of the same molecule?
The IC50 was 70 nM.

What about the Activity (PBMC) of the same molecule?
The Activity was “Non-toxic”.

Which IC50 (HL-60) does the source give for `C[C@H]1[C@@H](CCOC(=O)OCC[C@H]2O[C@@H]3O[C@@]4(C)CC[C@H]5[C@H](C)CC[C@@H]([C@H]2C)[C@@]35OO4)O[C@@H]2O[C@@]3(C)CC[C@H]4[C@H](C)CC[C@@H]1[C@@]24OO3` here?
Its IC50 is > 100000 nM.

What about the IC50 (Plasmodium falciparum [1]) of the same molecule?
Its IC50 is 4.6 nM.

For `COP(=O)(OC[C@H]1O[C@@H]2O[C@@]3(C)CC[C@H]4[C@H](C)CC[C@@H]([C@@H]1C)[C@@]24OO3)OC[C@H]1O[C@@H]2O[C@@]3(C)CC[C@H]4[C@H](C)CC[C@@H]([C@@H]1C)[C@@]24OO3`, which IC50 (HL-60) is on record?
Its IC50 is 770 nM.

And the IC50 (Plasmodium falciparum [1])?
The IC50 was 4.8 nM.

For `C[C@@H]1[C@@H](COP(=O)(OC[C@H]2O[C@@H]3O[C@@]4(C)CC[C@H]5[C@H](C)CC[C@@H]([C@@H]2C)[C@@]35OO4)Oc2ccccc2)O[C@@H]2O[C@@]3(C)CC[C@H]4[C@H](C)CC[C@@H]1[C@@]24OO3`, which IC50 (HL-60) is on record?
Its IC50 is 1040 nM.

And the IC50 (Plasmodium falciparum [1])?
The IC50 was 6 nM.

For `CO[C@H]1O[C@@H]2O[C@@]3(C)CC[C@H]4[C@H](C)CC[C@@H]([C@H]1C)[C@@]24OO3` [ARTEMETHER], which IC50 (Plasmodium falciparum [3]) is on record?
Its IC50 is 3.53 nM.

What about the IC50 (Plasmodium falciparum [1]) of the same molecule?
Its IC50 is 2.11 nM.

What does the source list for `C[C@H]1[C@@H](CCCOP(=O)(OCCC[C@H]2O[C@@H]3O[C@@]4(C)CC[C@H]5[C@H](C)CC[C@@H]([C@H]2C)[C@@]35OO4)Oc2ccccc2)O[C@@H]2O[C@@]3(C)CC[C@H]4[C@H](C)CC[C@@H]1[C@@]24OO3`?
IC50 (HL-60): 250 nM; IC50 (Plasmodium falciparum [1]): 0.21 nM

For `C[C@H]1[C@@H](CCN2CCC(C3CCN(CC[C@H]4O[C@@H]5O[C@@]6(C)CC[C@H]7[C@H](C)CC[C@@H]([C@H]4C)[C@@]57OO6)CC3)CC2)O[C@@H]2O[C@@]3(C)CC[C@H]4[C@H](C)CC[C@@H]1[C@@]24OO3`, which IC50 (HL-60) is on record?
Its IC50 is 400 nM.

And the IC50 (Plasmodium falciparum [1])?
Its IC50 is 0.46 nM.

With `C[C@H]1[C@@H](O)O[C@@H]2O[C@@]3(C)CC[C@H]4[C@H](C)CC[C@@H]1[C@@]24OO3` [ARTENIMOL] as the molecule, how does the IC50 (HL-60) read?
The IC50 was 2410 nM.

Which results are given for `C[C@H]1[C@@H](CCNC(=O)C[C@H]2O[C@@H]3O[C@@]4(C)CC[C@H]5[C@H](C)CC[C@@H]([C@H]2C)[C@@]35OO4)O[C@@H]2O[C@@]3(C)CC[C@H]4[C@H](C)CC[C@@H]1[C@@]24OO3`?
IC50 (HL-60): 100 nM; IC50 (Plasmodium falciparum [1]): 0.03 nM

What does the source list for `COP(=O)(OCCC[C@H]1O[C@@H]2O[C@@]3(C)CC[C@H]4[C@H](C)CC[C@@H]([C@H]1C)[C@@]24OO3)OCCC[C@H]1O[C@@H]2O[C@@]3(C)CC[C@H]4[C@H](C)CC[C@@H]([C@H]1C)[C@@]24OO3`?
IC50 (HL-60): 50 nM; IC50 (Plasmodium falciparum [1]): 4.8 nM
